# Measured values from PubChem BioAssay AID493091 (Sanford-Burnham Center for Chemical Genomics, 2011).
# Out of some 340,000 compounds screened, about 3,000 (0.88%) were called active. Shown is part of a subset that was picked to be rich in actives. A number with no mark means an inactive call.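 The calls were made as follows: active = inhibition above about 50% at 20 µM (limit read from the data); inactive = the rest.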
# Biological target: Carboxy-terminal domain RNA polymerase II polypeptide A small phosphatase 1 (Homo sapiens) (UniProt Q9GZU7)
# Assay: inhibition of human SCP1 dephosphorylation activity – biochemical, colorimetric, uHTS, primary screen (AID 493091);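 also: plate controls were DMSO wells with enzyme for no effect and wells lacking enzyme for full effect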
# Conditions: Recombinant Scp1, phosphopeptide, malachite green phosphate absorbance; at 20 µM; active compounds read high
# Method in brief: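 Test system – truncated SCP-1 phosphatase (76-261aa) · Reagent – Phosphorylated 17-residue peptide substrate · Incubation – 45 min room-temperature reaction, 5 min colour, 30 min stabiliser · Detection – colorimetric phosphate reagent with accelerator and stabiliser, absorbance at 630 nm · Measure – % inhibition at 20 µM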
# Sequence of Carboxy-terminal domain RNA polymerase II polypeptide A small phosphatase 1 (Homo sapiens) (Q9GZU7 76-261 limits assumed): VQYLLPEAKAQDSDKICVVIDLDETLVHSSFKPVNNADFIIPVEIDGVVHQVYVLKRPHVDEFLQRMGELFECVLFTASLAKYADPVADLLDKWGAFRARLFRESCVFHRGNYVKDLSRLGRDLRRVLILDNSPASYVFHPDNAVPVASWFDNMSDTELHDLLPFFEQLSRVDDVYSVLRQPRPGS
row,Compound,inhibition
1,Cc1ccc(C(=O)COC(=O)CCN2C(=O)C3C4CC(C(Br)C4Br)C3C2=O)cc1 (stereo unspecified),-7.42%
2,Cc1ccc(CNC(=O)CCNC(=O)Cn2ccc3ccccc3c2=O)cc1,-12.1%
3,CCC(C)NC(=O)/C=C/c1ccc(S(=O)(=O)NCc2ccco2)cc1 (stereo unspecified),6.25%
4,NC(=O)c1nsc(C(=O)N(CCCN2CCOCC2)C(C(=O)NC2CCCCC2)c2ccc(Cl)cc2)c1N (stereo unspecified),-5.84%
5,CCn1ncc(C2=NOC(C(=O)Nc3ccccc3C(=O)OC)C2)c1C (stereo unspecified),-6.5%
6,O=C(CSc1nc2ccccc2c(=O)[nH]1)Nc1nc(-c2ccc(Br)cc2)cs1,3.75%
7,CN(C)c1nc2n(c(=O)n1)CCO2,1.74%
8,CCN1/C(=C/c2ccc3ccc(C)cc3[n+]2CC)Sc2ccccc21,64.2% (active)
9,CCN(CC)C(=O)CS(=O)CC(=O)Nc1cc(OCCOC)c(Cl)cc1Cl (stereo unspecified),1.24%
10,O=C(COC(=O)CNC(=O)C1CCCCC1)Nc1cccc(F)c1,-6.06%
11,CC(C)C(=O)NC(NC(=S)NC1CCS(=O)(=O)C1)C(Cl)(Cl)Cl (stereo unspecified),-9.76%
12,CN(CCC1CCOCC1)Cc1cn[nH]c1-c1ccc(-c2ccccc2)cc1,-1.75%
13,Cc1ccc(Cc2nnc(SCC(=O)Nc3ccc(C)cc3C)[nH]c2=O)cc1,53.8% (active)
14,CC(C)CCOc1ccc(C(=O)C[N+]2(C)CCOCC2)cc1,51% (active)
15,O=C1CC2(CCN(C(=O)COc3ccc(F)cc3)CC2)Oc2ccccc21,1.25%
16,CC(C)NC(=O)C(c1ccc(F)cc1)N(C(=O)CCC(=O)Nc1ccccn1)c1ccccc1F (stereo unspecified),-5.49%
17,O=C(Cn1cnc2ccccc2c1=O)Nc1cccc(S(=O)(=O)N2CCCCC2)c1,-7.43%
18,CCCn1nc(C(=O)NNC(=O)CCOc2ccccc2OCC)c2ccccc2c1=O,-1.1%
19,CCOC(=O)CNC(=O)c1nn(-c2cccc(OC)c2)c(=O)c2ccccc12,1.07%
20,CSc1ccccc1NC(=O)c1cnc2sc(C)cn2c1=O,-3.98%
21,Cc1ccc(C2(C)NC(=O)N(CC(=O)N3CC(=O)Nc4ccccc43)C2=O)cc1 (stereo unspecified),-4.98%
22,Cc1ccc(CN2CCN(c3ccccc3Cl)CC2)o1,51% (active)
23,Cc1ccc(S(=O)(=O)Nc2nc(C)cc(-n3nc(C)cc3C)n2)cc1,84.1% (active)

row,Compound,inhibition
1,CC(C)(C)c1cc(P(=O)(c2ccccc2)c2ccccc2)ccc1O,4.5%
2,CC1=NN(C(=O)CCCc2ccccc2)C(O)(C(F)(F)F)C1 (stereo unspecified),-2.98%
3,O=C(Oc1ccc(-c2nc(-c3ccccn3)no2)cc1)c1ccccc1,7.66%
4,CN(c1ccccc1)S(=O)(=O)c1ccc(Cl)c(C(=O)OCC(N)=O)c1,-10.7%
5,COc1ccc(NC(=O)CN(C)C(=O)/C=C/c2cn(Cc3ccccc3)nc2-c2cccnc2)cc1,97.8% (active)
6,O=C(CNCc1cccs1)Nc1cc(S(=O)(=O)N2CCCC2)ccc1Cl,1.26%
7,Nc1ccc2nc3c(=O)[nH]c(=S)[nH]c3nc2c1,78.4% (active)
8,COCCCn1c(SCC(=O)NC2CCCC2)nnc1-c1ccccc1,-9.75%
9,Cc1cccc(N=Nc2c(O)[nH]c3ccc(F)cc23)c1,-10.6%
10,Cc1ccc(-n2c(O)c(C=Nc3ccc(S(=O)(=O)Nc4ncccn4)cc3)c3ccccc3c2=O)cc1C,-12.6%
11,C=CCn1c(=S)[nH]c2scc(-c3ccco3)c2c1=O,67.9% (active)
12,CC12CCC(C(=O)N3CCN(c4ncccn4)CC3)(c3nc4ccccc4nc31)C2(C)C (stereo unspecified),-9.3%
13,O=C(N/C(=C\c1ccc(F)cc1)C(=O)N1CCCCCC1)c1ccccc1,-0.73%
14,CC(C)OC(=O)CN1CCN(c2ccc(Cl)cc2)CC1,4.48%
15,CCOCCCNC(=S)Nc1ccc2nc(N3CCN(CC)CC3)cc(C)c2c1,-1.55%
16,Cc1nn2c(NCCN(C)C)c3c(nc2c1-c1ccccc1)CCC3,-10.7%
17,Cc1ccc(CCCOC(=O)C[N+]2(C)CCCC2)cc1,101% (active)
18,NNC(=O)C1CC(O)CN1S(=O)(=O)c1ccc(Cl)cc1 (stereo unspecified),-8.23%
19,CCOc1cc(C2C(C(=O)OC(C)C)=C(C)NC3=C2C(=O)CCC3)cc([N+](=O)[O-])c1O (stereo unspecified),-7.32%
20,COc1cc(C2C3=C(CCCC3=O)OC3=C2C(=O)CCC3)ccc1OCC(=O)Nc1ccccc1,4.63%
21,O=C(CSc1ccc(-c2ccco2)nn1)Nc1cccc(F)c1,-4.82%
22,CCCC(=O)Nc1ccccc1N1CCN(C(=O)c2ccccc2)CC1,-9.5%
23,CN(Cc1ccccc1)C(=O)c1ccc(NC2=NC3CS(=O)(=O)CC3S2)cc1 (stereo unspecified),-3.86%

row,Compound,inhibition
1,COc1cc(SC)ccc1C(=O)NNC(=O)C1COc2ccccc2O1 (stereo unspecified),55.9% (active)
2,CC1CCC(NC(=O)CNC(=O)c2ccc3ccccc3c2)CC1 (stereo unspecified),-3.85%
3,CSCCC(NS(=O)(=O)c1ccc(C)cc1)C(=O)N1CCCC1 (stereo unspecified),-0.76%
4,CC1CCN(C(=O)Cn2nnnc2CN2CCOCC2)CC1,-6.52%
5,CCOC(=O)C1(S(=O)(=O)c2ccc(Cl)cc2)CCN(Cc2ccccc2)CC1,-6.96%
6,Cc1noc(C)c1NC(=O)Nc1ccc2c(c1)C(=O)N([C@H](C)CO)C[C@H](C)[C@@H](CN(C)C(=O)Nc1ccccc1)O2,35.8%
7,COc1cccc(/C=N/NC(=O)c2[nH]nc3c2CCc2ccccc2-3)c1O,89% (active)
8,O=C(C1CCC1)N1CCN(c2ccccc2)CC1,-5.05%
9,COc1ccc(OCC(=O)NNC(=O)C2CCC2)cc1,0.44%
10,CCOc1ccc(OCC)c(NC(=O)CN(C)S(=O)(=O)c2cccc3nsnc23)c1,-5.95%
11,Cc1ccc(NC(=O)COc2coc(CN3CCc4ccccc4C3)cc2=O)cc1Cl,5.58%
12,CC(C)(C)c1cc2cccnc2n1Cc1cccc(F)c1,-1.78%
13,O=C(c1ccc2c(c1)OCO2)N1CCN(C(=O)c2ccco2)CC1,-10.7%
14,Cc1cc(C)cc(N(CC(=O)NCC2CCCO2)S(=O)(=O)c2c(C)noc2C)c1 (stereo unspecified),-3.08%
15,C=Cc1ccc(C(=O)N2CCCC(CCC(=O)N3CCN(c4ccccn4)CC3)C2)cc1 (stereo unspecified),87.9% (active)
16,CCCNC(=O)CCc1c(C)nc2c(c(C)nn2-c2ccccc2)c1C,-19%
17,O=C(Nc1cccc(F)c1)c1cc(-c2ccco2)nc2ccccc12,57.4% (active)
18,CCN1/C(=C\c2ccc3ccccc3[n+]2CC)Sc2cc(C)ccc21,21.8%
19,O=C(NNC(=O)c1ccccc1[N+](=O)[O-])Nc1ccccc1C(F)(F)F,0.19%
20,Cc1ccc(NC(=O)COc2ccc(/C=N\NC(=O)c3cccnc3)cc2)cc1C,73% (active)
21,Cc1nnc(CN(C)Cc2cn[nH]c2-c2ccc(-c3ccccc3)cc2)o1,-5.39%
22,COc1cnn(-c2ccc([N+](=O)[O-])cc2)c(=O)c1Cl,-3.84%
23,OC1CSc2nc3ccccc3n2C1 (stereo unspecified),-14.6%

row,Compound,inhibition
1,O=C(COC(=O)c1ccco1)NCc1ccc(Cl)cc1,-4.57%
2,Cc1cc(=O)oc2c1c(C)nn2-c1ccc(Cl)cc1,-6.94%
3,O=C(CN1CCN(S(=O)(=O)/C=C/c2ccccc2)CC1)NC(=O)NCc1ccco1,52.3% (active)
4,CCOC(=O)C1CCN(C(=O)C2CCCN(S(=O)(=O)c3ccc(OC)c(Cl)c3)C2)CC1 (stereo unspecified),-4.52%
5,Cc1ccc(OC(=O)c2ccccc2C(=O)OCC(F)(F)C(F)F)cc1,-9.39%
6,O=C(COC(=O)[C@H](Cc1ccccc1)NC(=O)c1cccs1)Nc1cc(F)ccc1F,-10.5%
7,Cc1ccccc1C(=O)NCC(c1ccco1)N1CCc2ccccc21 (stereo unspecified),3.6%
8,COc1ccccc1OCCCCCCN1CCN(C)CC1,-4.32%
9,CN(CC(=O)Nc1ccc(F)c(F)c1F)C(=O)Cn1cnc2c1c(=O)n(C)c(=O)n2C,-3.89%
10,CCS(=O)(=O)N1CCCC(C(=O)NCCCN(C)Cc2ccccc2)C1 (stereo unspecified),-3.41%
11,Cc1ccc(N=Cc2c(O)cc(C)oc2=O)c(C)c1,-1.31%
12,C=CCOc1ccc(/C=C/C(=O)OCC(=O)NC(C)c2ccc(F)cc2)cc1 (stereo unspecified),1.27%
13,CC(=O)c1cccc(NC(=O)N2CCCC2C(=O)NCCc2ccccc2)c1 (stereo unspecified),-7.73%
14,O=C(CCNC(=O)c1ccccc1)NN=Cc1ccc(Br)o1,70.2% (active)
15,O=C(CN1CCCCC1)NC(=O)Nc1ccccc1F,1.25%
16,COc1ccccc1C(C)NC(=O)Cc1ccsc1 (stereo unspecified),1.45%
17,CC(=O)Nc1ccc(OCC(O)CN2CCN(c3ccccc3Cl)CC2)cc1 (stereo unspecified),0.19%
18,O=C(Nc1ccc(-c2ccc3nncn3n2)cc1)C1CCCCC1,-12.9%
19,C[C@H](NC(=O)C1CC(=O)N(c2ccc3c(c2)OCO3)C1)C(=O)NCc1ccco1 (stereo partly specified),-2.53%
20,Cc1c(CCO)c(=O)n(-c2ccccc2)n1S(=O)(=O)c1ccc(F)cc1,-6.22%
21,O=C(Oc1ccc2c(c1)CCC2)N1CCOCC1,-4.77%
22,CCN(CC)S(=O)(=O)c1cccc(-c2n[nH]c(=S)n2/N=C/c2ccc(C(=O)OC)cc2)c1,-7.1%
